ChEMBL document CHEMBL1125923, “New dibenzothiadiazepine derivatives with antidepressant activities” (J Med Chem, 1991)

Assays:
[1] = test system: Mus musculus; assay: Rectal temperature of mice treated with compound in apomorphine (16 mg/kg injected sc 30 min before temp. recording) after its oral administration at 400 mg/kg, 0.5 hr before rectal temperature measurement; type: functional
How it was run: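 Screening in male Swiss albino mice (20–22 g): 400 mg/kg compound orally; apomorphine 16 mg/kg sc 30 min before recording. Rectal temperature read at 0.5, 2, 4 h after dosing; value reported at time of peak activity (generally 0.5 h). Groups of 8–20 mice; standard errors 1–3% of mean.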

[2] = Dose of compound required in mg/kg to induce lethality in 50% of mice after 14 days; type: ADME, organism-based; conditions: mouse, in vivo
How it was run: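 Male Swiss albino mice, 20–22 g, dosed orally; deaths followed for up to 2 weeks (14 days) after administration. Groups of 8–20 mice.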

[3] = organism: Mus musculus; assay: Dose of compound required to reduce apomorphine-induced hypothermia by 50% in mice by hypothermia (Apo 16)test; type: functional
How it was run: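 Male Swiss albino mice, 20–22 g; apomorphine 16 mg/kg sc 30 min before rectal temperature recording. Compound given orally, tested at time of peak activity (0.5–2 h). […] Groups of 8–20 mice.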

[4] = test system: Mus musculus; assay: Dose required to reduce reserpine induced hypothermia was measured after sc administration of reserpine at 2.5 mg/kg, 18 hr before the rectal-temperature recording in mice; type: functional; parameters: unit: mg/kg; conditions: reserpine 2.5 mg/kg sc; route oral
How it was run: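 Male Swiss albino mice, 20–22 g; reserpine 2.5 mg/kg sc 18 h before rectal temperature recording. Compound given orally at time of peak activity, generally 0.5 h before recording. Groups of 8–20 mice.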

[5] = test system: Mus musculus; assay: Compound was evaluated after 24 hr for physostigmine induced lethality upon oral administration 60 min before intraperitoneal injection of physostigmine (0.9 mg/kg) in mice at 200 mg/kg; type: ADME, organism-based; parameters: dose 200 mg/kg, route oral; conditions: in vivo
How it was run: (§1)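 Male Swiss albino mice, 20–22 g; compound given orally 60 min before physostigmine 0.9 mg/kg ip. Lethality scored 24 h after physostigmine injection and expressed as % of group dying. Groups of 8–20 mice; significance vs vehicle by χ2.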

[6] = test system: Mus musculus; assay: Compound was evaluated after 24 hr for physostigmine induced lethality upon oral administration 60 min before intraperitoneal injection of physostigmine (0.9 mg/kg) in mice at 400 mg/kg; type: ADME, organism-based; parameters: dose 400 mg/kg, route oral; conditions: in vivo; how it was run: as §1
[7] = test system: Mus musculus; assay: Compound was evaluated after 24 hr for physostigmine induced lethality upon oral administration 60 min before intraperitoneal injection of physostigmine (0.9 mg/kg) in mice at 600 mg/kg; type: ADME, organism-based; parameters: dose 600 mg/kg, route oral; conditions: in vivo; how it was run: as §1
[8] = test system: Mus musculus; assay: Compound was evaluated after 24 hr for physostigmine induced lethality upon oral administration 60 min before intraperitoneal injection of physostigmine (0.9 mg/kg) in mice at 25 mg/kg; type: ADME, organism-based; parameters: dose 25 mg/kg, route oral; conditions: in vivo; how it was run: as §1

| SMILES | Rectal temperature [1] [°C] | Min effective dose [4] | other results |
| --- | --- | --- | --- |
| Cc1cc2c(cc1Cl)N(C(=O)CN1CCN(c3ncccn3)CC1)c1ccccc1N(C)S2(=O)=O | 32.7 |  |  |
| CN1c2ccccc2N(C(=O)CNC(C)(C)C)c2ccccc2S1(=O)=O | 32.2 |  |  |
| CN(C)CCC(=O)N1c2ccccc2N(C)S(=O)(=O)c2ccccc21 | 36.5 | >100 | LD50 at 336 h [2]: 521 mg/kg; ED50 [3]: 23.1 mg/kg |
| CN(C)CCN1c2ccccc2N(C)S(=O)(=O)c2ccccc21 |  | 100 | LD50 at 336 h [2]: 468 mg/kg; ED50 [3]: > 100 mg/kg |
| CN1c2ccccc2N(C(=O)CN2CCCC2)c2ccccc2S1(=O)=O | 34.2 |  |  |
| CCN1c2ccccc2N(C(=O)CN(C)C)c2ccccc2S1(=O)=O | 35.1 |  |  |
| Cc1cc2c(cc1Cl)N(C(=O)CN1CCN(c3ccccc3)CC1)c1ccccc1N(C)S2(=O)=O | 34.5 |  |  |
| Cc1cc2c(cc1Cl)N(C(=O)CN1CCN(CCO)CC1)c1ccccc1N(C)S2(=O)=O | 34.1 |  |  |
| CC1CCN(CC(=O)N2c3ccccc3N(C)S(=O)(=O)c3ccccc32)CC1 | 33.2 |  |  |
| CN(C)CCCN1c2ccccc2N(C)S(=O)(=O)c2ccccc21 |  | >100 | LD50 at 336 h [2]: 655 mg/kg; ED50 [3]: 4.9 mg/kg |
| CCCN1c2ccccc2N(C(=O)CN(C)C)c2ccccc2S1(=O)=O | 35.8 |  |  |
| CN(C)CC(=O)N1c2cc(Cl)ccc2N(C)S(=O)(=O)c2ccccc21 | 37.4 | >100 | ED50 [3]: 50.6 mg/kg |
| CN1c2ccccc2N(C(=O)CN2CCOCC2)c2ccccc2S1(=O)=O | 33.9 |  |  |
| Cc1ccc2c(c1)N(C(=O)CN(C)C)c1ccccc1S(=O)(=O)N2C | 38.8 | 100 | LD50 at 336 h [2]: 1730 mg/kg; ED50 [3]: 14.4 mg/kg |
| CCN(CC)CC(=O)N1c2ccccc2N(C)S(=O)(=O)c2ccccc21 | 37.4 | >100 | LD50 at 336 h [2]: > 2000 mg/kg; ED50 [3]: 23 mg/kg |
| CN(C)CC(=O)N1c2ccccc2N(C)S(=O)(=O)c2cc(Cl)ccc21 | 37.7 | >100 | ED50 [3]: 54.5 mg/kg |
| CNCC(=O)N1c2ccccc2N(C)S(=O)(=O)c2ccccc21 | 38.2 | 100 | LD50 at 336 h [2]: 789 mg/kg; ED50 [3]: 12 mg/kg |

| SMILES | Rectal temperature [1] [°C] | Min effective dose [4] | other results |
| --- | --- | --- | --- |
| CN1c2ccccc2N(C(=O)CN)c2ccccc2S1(=O)=O | 36.1 |  |  |
| Cc1ccc2c(c1)N(C(=O)CN(C)C)c1ccccc1N(C)S2(=O)=O | 35.2 |  |  |
| CN(C)CC(=O)N1c2ccccc2N(C)S(=O)(=O)c2ccc(Cl)cc21 | 35.4 |  |  |
| CN1c2ccccc2N(C(N)=O)c2ccccc2S1(=O)=O | 33.8 |  |  |
| CC(C)NCC(=O)N1c2ccccc2N(C)S(=O)(=O)c2ccccc21 | 34.1 |  |  |
| CN1CCN(CC(=O)N2c3ccccc3N(C)S(=O)(=O)c3ccccc32)CC1 | 34.4 |  |  |
| CN(C)CC(=O)N1c2ccccc2N(C)S(=O)(=O)c2ccc(C(F)(F)F)cc21 | 34.8 |  |  |
| CN1c2ccccc2N(C(=O)CN2CCN(CCO)CC2)c2ccccc2S1(=O)=O | 34.4 |  |  |
| CN(C)C(=O)N1c2ccccc2N(C)S(=O)(=O)c2ccccc21 | 33.7 |  |  |
| Cc1cc2c(cc1Cl)N(C(=O)CN1CCN(C)CC1)c1ccccc1N(C)S2(=O)=O | 32.5 |  |  |
| COc1ccc2c(c1)N(C(=O)CN(C)C)c1ccccc1N(C)S2(=O)=O | 33.6 |  |  |
| CN(C)CC(=O)N1c2ccccc2N(C)S(=O)(=O)c2ccccc21 | 38.7 | 25 | LD50 at 336 h [2]: 1920 mg/kg; Lethality [5]: 95%; Lethality [6]: 95%; Lethality [7]: 90% |
| Cc1cc2c(cc1Cl)N(C(=O)CNC(C)C)c1ccccc1N(C)S2(=O)=O | 33.1 |  |  |
| Cc1cc2c(cc1Cl)N(C(=O)CN(C)C)c1ccccc1N(C)S2(=O)=O | 35.8 |  |  |
| CN(C)CC(=O)N1c2ccc(Cl)cc2N(C)S(=O)(=O)c2ccccc21 | 39.5 | >100 | LD50 at 336 h [2]: 1420 mg/kg; ED50 [3]: 23.5 mg/kg |
| CN(C)CCC=C1c2ccccc2CCc2ccccc21 [AMITRIPTYLINE] |  |  | Lethality [8]: 37% |
| CN(C)CCCN1c2ccccc2CCc2ccccc21 [IMIPRAMINE] |  | 4 | ED50 [3]: 3.7 mg/kg |
